Assay type in all cases: functional
The test system of experiment [1] is Cavia porcellus. The experiment is described as follows: Inhibition of Collagen-induced serum Thromboxane (TXB2) generation in guinea pig whole blood ex vivo after 10 mg/kg oral administration of compound. The method in brief:
(§1)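 Male Dunkin-Hartley guinea pigs (300-350 g), fasted overnight, dosed orally by gavage in 50% PEG 400/50% carboxymethylcellulose vehicle. Pentobarbitone anaesthesia 10 min before bleed at 1 h post-dose. Aortic blood was taken into citrate and stirred at 37 °C. Collagen (10 μg/mL) was added and incubated 5 min, then stopped with indomethacin. Plasma TxB2 was measured by RIA and normalized to 5.0×10^8 platelets/mL. Groups of ≥4 animals.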

Experiment [2] relates to Cavia porcellus. Nature of the experiment: Inhibition of Collagen-induced Thromboxane (TXB2) generation in guinea pig whole blood ex vivo by oral 10 mg/kg administration of test compound. A digest of the protocol:
as §1

In experiment [3] the test system is Cavia porcellus. Nature of the experiment: Dose-related effect was determined 1 hr after oral administration in guinea pig and expressed as ED50 value. The method in brief: as §1
In experiment [4] the target is T1, Thromboxane-A synthase (Homo sapiens, UniProt P24557).
T1 sequence (P24557 whole entry): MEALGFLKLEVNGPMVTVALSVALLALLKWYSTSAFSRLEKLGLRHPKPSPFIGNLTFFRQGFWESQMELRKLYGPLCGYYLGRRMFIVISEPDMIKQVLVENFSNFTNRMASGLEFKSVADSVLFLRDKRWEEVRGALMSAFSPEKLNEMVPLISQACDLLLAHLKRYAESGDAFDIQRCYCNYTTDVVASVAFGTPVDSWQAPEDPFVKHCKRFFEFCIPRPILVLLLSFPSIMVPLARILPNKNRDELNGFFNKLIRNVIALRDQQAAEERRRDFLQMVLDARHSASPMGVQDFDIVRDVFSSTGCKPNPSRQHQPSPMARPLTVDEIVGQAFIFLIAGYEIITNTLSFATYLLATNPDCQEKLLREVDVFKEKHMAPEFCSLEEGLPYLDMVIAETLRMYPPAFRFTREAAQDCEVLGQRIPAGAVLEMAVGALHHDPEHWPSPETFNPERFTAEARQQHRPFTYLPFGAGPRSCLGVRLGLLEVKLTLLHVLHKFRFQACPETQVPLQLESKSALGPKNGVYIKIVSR
Nature of the experiment: Inhibition of Thromboxane B2 formation in collagen-stimulated human platelets in platelet rich plasma.

Experiment [5] deals with Cavia porcellus. The experiment is described as follows: Inhibition of Collagen-induced Thromboxane (TXB2) in guinea pig whole blood ex vivo by oral 30 mg/kg administration of test compound. The method in brief:
as §1

The subject of experiment [6] is Cavia porcellus. Nature of the experiment: Inhibition of Collagen-induced serum Thromboxane (TXB2) in guinea pig whole blood ex vivo after 30 mg/kg oral administration of compound. A digest of the protocol:
as §1

The test system of experiment [7] is Cavia porcellus. The experiment is described as follows: Inhibition of Collagen-induced Thromboxane (TXB2) in guinea pig whole blood ex vivo after 1 hr of 30 mg/kg oral administration of compound. The method in brief: as §1
Experiment [8] relates to Cavia porcellus. The experiment is described as follows: Inhibition of Collagen-induced Thromboxane (TXB2) in guinea pig whole blood ex vivo after 1 hr of 30 mg/kg oral administration of compound. The method in brief: as §1
Experiment [9] deals with Cavia porcellus. The experiment is described as follows: Inhibition of Collagen-induced serum Thromboxane (TXB2) in guinea pig whole blood ex vivo after 10 mg/kg oral administration of compound. A digest of the protocol:
as §1

The subject of experiment [10] is Cavia porcellus. Nature of the experiment: Inhibition of Collagen-induced Thromboxane (TXB2) in guinea pig whole blood ex vivo after 1 hr of 10 mg/kg oral administration of compound. A digest of the protocol: as §1

Where only a bound is given, the exact number is not on record here.

Take `COc1ccc(COC[C@H](Cn2ccnc2)OCCCCC(C)(C)C(=O)O)cc1`: the inhibition in vivo at 10 mg/kg in experiment [1] stood at 95%. In addition, in [2], the “Thromboxane B2 (TxB2)” value turned out to be 61.9 pg 0.1ml-1 500x10^3. This compound yielded an ED50 in experiment [3] of 1.4 mg/kg. In experiment [4], this compound registered a concentration for half-maximal inhibition (IC50) of 36 nM.
On to `COc1ccc(COCC(Cn2ccnc2)OCCCCC(C)(C)C(=O)O)cc1` (racemic), for which the “Thromboxane B2 (TxB2)” value in [5] is recorded as 153 pg 0.1ml-1 500x10^3. The inhibition in vivo at 30 mg/kg in experiment [6] amounted to 87%. Besides, the median effective dose (ED50) in experiment [7] worked out at 3.4 mg/kg. Also, half-maximal inhibition in experiment [4] (IC50) was put at 120 nM.
Turning to `CCOC(=O)CCC/C=C/CC(COCc1ccc(OC)cc1)Cn1ccnc1` (stereo unspecified), the “Thromboxane B2 (TxB2)” value in experiment [5] stood at 1265 pg 0.1ml-1 500x10^3. For the same compound, in experiment [6], the inhibition in vivo at 30 mg/kg is 23%. This compound also registered an IC50 in experiment [4] of 390 nM.
As for `COc1ccc(COC[C@@H](Cn2ccnc2)OCCCCC(C)(C)C(=O)O)cc1`, the “Thromboxane B2 (TxB2)” value in experiment [5] amounted to 572 pg 0.1ml-1 500x10^3. In addition, the inhibition in vivo at 30 mg/kg in experiment [6] is 71%. This compound also returned a 50% effective dose (ED50) in experiment [7] of 12 mg/kg. The compound also came in with a concentration for half-maximal inhibition (IC50) in experiment [4] of 420 nM.
In the case of `COc1ccc(COCC(Cn2ccnc2)OCCCCCC(=O)O)cc1` (stereo unspecified), in experiment [5], the “Thromboxane B2 (TxB2)” value came out at 130 pg 0.1ml-1 500x10^3. In addition, in experiment [6], the inhibition in vivo at 30 mg/kg is 82%. Besides, the 50% effect level in [7] (ED50) was put at a dose of 10.5 mg/kg. Further, the IC50 in experiment [4] is 560 nM.
In the case of `CCOC(=O)CCCCOC(COCc1ccc(OC)cc1)Cn1ccnc1` (stereo unspecified), the “Thromboxane B2 (TxB2)” value in experiment [5] was found to be 2018 pg 0.1ml-1 500x10^3. Further, the inhibition in vivo at 30 mg/kg in experiment [6] was -11%. In addition, the IC50 in experiment [4] was found to be 750 nM.
For `COc1ccc(COCC(CCCCCCC(=O)O)Cn2ccnc2)cc1` (stereo unspecified), in that order: 1620 pg 0.1ml-1 500x10^3, -18% and 1430 nM.
`CCOC(=O)CCCCCCC(COCc1ccc(OC)cc1)Cn1ccnc1` (stereo unspecified): in experiment [5], the “Thromboxane B2 (TxB2)” value is recorded as 683 pg 0.1ml-1 500x10^3. Moreover, the inhibition in vivo at 30 mg/kg in [6] was 53%. In [4], this compound yielded a concentration for half-maximal inhibition (IC50) of 1000 nM.
`COc1ccc(COCC(Cn2ccnc2)OCCCCCCC(C)(C)C(=O)O)cc1` (stereo unspecified): the IC50 in experiment [4] was greater than 20000 nM.
Take `COc1ccc(COCC(Cn2ccnc2)OCCC/C=C/C(=O)O)cc1` (stereo unspecified): in [5], the “Thromboxane B2 (TxB2)” value is recorded as 1302 pg 0.1ml-1 500x10^3. For the same compound, the inhibition in vivo at 30 mg/kg in experiment [6] turned out to be 4%. The same compound displayed a half-maximal inhibitory concentration (IC50) in experiment [4] of 8330 nM.
For `CCOC(=O)CCCCCOC(COCc1ccc(OC)cc1)Cn1ccnc1` (stereo unspecified), in experiment [5], the “Thromboxane B2 (TxB2)” value worked out at 750 pg 0.1ml-1 500x10^3. The inhibition in vivo at 30 mg/kg in experiment [6] stood at 63%. Besides, it took a dose of 13.5 mg/kg to reach the 50% effect level in experiment [8] (ED50). In [4], this compound displayed an IC50 of 120 nM.
Turning to `COc1ccc2c(c1)c(CC(=O)O)c(C)n2C(=O)c1ccc(Cl)cc1` [INDOMETHACIN], the “Thromboxane B2 (TxB2)” value in experiment [2] came out at 27 pg 0.1ml-1 500x10^3. Besides, in experiment [9], the inhibition in vivo at 10 mg/kg came out at 99%. The compound also yielded a median effective dose (ED50) at 10 mg/kg in [10] of less than 10 mg/kg.
With `COc1ccc(COCC(Cn2ccnc2)OCCCCC(=O)O)cc1` (stereo unspecified), in experiment [5], the “Thromboxane B2 (TxB2)” value worked out at 1047 pg 0.1ml-1 500x10^3. In addition, the inhibition in vivo at 30 mg/kg in [6] turned out to be 43%. Moreover, the IC50 in experiment [4] was determined as 730 nM.
`CCOC(=O)/C=C/CCCOC(COCc1ccc(OC)cc1)Cn1ccnc1` (stereo unspecified) registered an IC50 in experiment [4] of 10000 nM.
For `COc1ccc(COCC(Cn2ccnc2)OCCCCCCC(=O)O)cc1` (stereo unspecified), in experiment [5], the “Thromboxane B2 (TxB2)” value is reported as 923 pg 0.1ml-1 500x10^3. Also, the inhibition in vivo at 30 mg/kg in experiment [6] is 25%. In experiment [4], the midpoint of inhibition, the IC50, lay at 1890 nM.
With `CCOC(=O)CCCCCCOC(COCc1ccc(OC)cc1)Cn1ccnc1` (stereo unspecified), the “Thromboxane B2 (TxB2)” value in [5] was found to be 2720 pg 0.1ml-1 500x10^3. Further, the inhibition in vivo at 30 mg/kg in experiment [6] came to 33%. This compound also returned a half-maximal inhibitory concentration (IC50) in experiment [4] of 4000 nM.
With `O=C(O)c1ccc(OCCn2ccnc2)cc1` [DAZOXIBEN], the “Thromboxane B2 (TxB2)” value in [5] came to 674 pg 0.1ml-1 500x10^3. Also, the inhibition in vivo at 30 mg/kg in experiment [6] amounted to 54%. The same compound gave an ED50 in [7] of 9.3 mg/kg.
Regarding `CCOC(=O)C(C)(C)CCCCOC(COCc1ccc(OC)cc1)Cn1ccnc1` (stereo unspecified), the “Thromboxane B2 (TxB2)” value in experiment [5] was 55 pg 0.1ml-1 500x10^3. Besides, the inhibition in vivo at 30 mg/kg in experiment [6] was found to be 97%. Besides, in [7], the ED50 is 6.7 mg/kg. Besides, the midpoint of inhibition in [4], the IC50, lay at 17600 nM.

As a reminder, the inhibition in vivo is the drop in the measured response relative to a control, in per cent. What is called ED50 is the midpoint of the dose-response relation. The low end stands for greater potency, the high end for weaker potency. One may read the IC50 as the concentration that inhibits the measured activity by half.

For the origin of these results see ChEMBL document CHEMBL1123616, “Thromboxane synthase inhibitors. Synthesis and pharmacological activity of (R)-, (S)-, and (+/-)-2,2-dimethyl-6-[2-(1H-imidazol-1-yl)-1-[[(4-methoxyphenyl)- methoxy]methyl]ethoxy]hexanoic acids” (J Med Chem, 1987).
